Among the data in ChEMBL document CHEMBL1955790, “One pot synthesis and anticancer activity of dimeric phloroglucinols” (Bioorg Med Chem Lett, 2012) are inhibition of growth and IC50 values, retold here.

Bounds are passed on as bounds.

Experiment [1] relates to PANC-1. Put plainly: Growth inhibition of human PANC1 cells at 10 uM after 48 hrs by WST-8 assay. The conditions noted are these: PANC-1, 48 h, read-out: GI. Type of experiment: functional. Summed up:
(§1)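 ATCC cells kept in DMEM with 10% FBS and antibiotics at 37 °C, 5% CO2. Seeded 5×10^3/well, incubated overnight, then treated with compound for 48 h against a DMSO vehicle control (≤0.1%). CCK-8 (WST-8) reduction by live-cell dehydrogenases read at 450 nm (corrected 650 nm) after 4 h at 37 °C. Viable cells expressed as % of the DMSO control.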

Experiment [2] deals with Calu-1. Put plainly: Cytotoxicity against human Calu1 cells after 48 hrs by WST-8 assay. The conditions noted are these: Calu-1, 48 h. It counts as functional, cell-based. Summed up: (§2)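 ATCC cells kept in DMEM with 10% FBS, penicillin/streptomycin at 37 °C, 5% CO2. Seeded 5×10^3/well and left overnight, then exposed to a range of concentrations with DMSO vehicle (≤0.1%) as control. After 48 h, CCK-8 (WST-8) was added for 4 h at 37 °C and A450 read, corrected to 650 nm. Viability is % of DMSO control. IC50 was taken from log cytotoxicity curves.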

Experiment [3] concerns HCT-116. Put plainly: Growth inhibition of human HCT116 cells at 10 uM after 48 hrs by WST-8 assay. It counts as functional. The conditions noted are these: HCT-116, 48 h, read-out: GI. In a few lines: as §1
Experiment [4] concerns PANC-1. Put plainly: Cytotoxicity against human PANC1 cells after 48 hrs by WST-8 assay. It counts as functional, cell-based. The conditions noted are these: PANC-1, 48 h. Summed up:
as §2
For orientation: Tetrazolium assays rely on reduction of a dye to a coloured formazan, in cell work by metabolically active cells.

A further experiment concerns MCF-10A. Put plainly: Cytotoxicity against human MCF10A cells after 48 hrs by WST-8 assay. Type of experiment: cell-based. In a few lines:
as §2

For experiment [5], the system named is ACHN. Put plainly: Growth inhibition of human ACHN cells at 10 uM after 48 hrs by WST-8 assay. The conditions noted are these: read-out: GI. It counts as functional. In a few lines:
as §1

Experiment [6] relates to NCI-H460. Put plainly: Cytotoxicity against human NCI-H460 cells after 48 hrs by WST-8 assay. Type of experiment: functional, cell-based. The conditions noted are these: NCI-H460, 48 h. Summed up:
as §2

Experiment [7] deals with ACHN. Put plainly: Cytotoxicity against human ACHN cells after 48 hrs by WST-8 assay. Type of experiment: functional, cell-based. Summed up: as §2
Experiment [8] has as its system HCT-116. Put plainly: Cytotoxicity against human HCT116 cells after 48 hrs by WST-8 assay. The conditions noted are these: HCT-116, 48 h. Type of experiment: functional, cell-based. In a few lines:
as §2

The test system of experiment [9] is Calu-1. Put plainly: Growth inhibition of human Calu1 cells at 10 uM after 48 hrs by WST-8 assay. The conditions noted are these: Calu-1, 48 h, read-out: GI. It counts as functional. In a few lines: as §1
The test system of experiment [10] is NCI-H460. Put plainly: Growth inhibition of human NCI-H460 cells at 10 uM after 48 hrs by WST-8 assay. It counts as functional. The conditions noted are these: NCI-H460, 48 h, read-out: GI. Summed up:
as §1

The subject of experiment [11] is Calu-1. Put plainly: Growth inhibition of human Calu1 cells at 500 nM after 48 hrs by WST-8 assay. Type of experiment: functional. The conditions noted are these: Calu-1, 48 h, read-out: GI. In a few lines: as §1
In experiment [12] the test system is HCT-116. Put plainly: Growth inhibition of human HCT116 cells at 500 nM after 48 hrs by WST-8 assay. Type of experiment: functional. The conditions noted are these: HCT-116, 48 h, read-out: GI. Summed up: as §1
Experiment [13] deals with NCI-H460. Put plainly: Growth inhibition of human NCI-H460 cells at 500 nM after 48 hrs by WST-8 assay. The conditions noted are these: NCI-H460, 48 h, read-out: GI. It counts as functional. Summed up:
as §1

Experiment [14] concerns PANC-1. Put plainly: Growth inhibition of human PANC1 cells at 500 nM after 48 hrs by WST-8 assay. Type of experiment: functional. The conditions noted are these: PANC-1, 48 h, read-out: GI. Summed up: as §1
For experiment [15], the system named is ACHN. Put plainly: Growth inhibition of human ACHN cells at 500 nM after 48 hrs by WST-8 assay. Type of experiment: functional. The conditions noted are these: read-out: GI. Summed up: as §1

Consider `CC(C)CC(=O)c1c(O)c(C=O)c(O)c(C(c2cccnc2)c2c(O)c(C=O)c(O)c(C(=O)CC(C)C)c2O)c1O`, for which the inhibition of growth at 10 µM is 67% with PANC-1 [1]; 69% in the experiment on HCT-116 [3]; 71% with ACHN [5]; 66% in the experiment with Calu-1 [9]; 68% with NCI-H460 [10]. In addition, the IC50 in the experiment with Calu-1 [2] was 6.3 µM; with PANC-1 [4], 6.1 µM; with MCF-10A it was greater than 30 µM; with NCI-H460 [6], 5.8 µM; in the experiment on ACHN [7] it was 5.7 µM; with HCT-116 [8] it was 5.5 µM.
Take `CC(C)CC(=O)c1c(O)c(C=O)c(O)c(C(c2ccc3c(c2)Cc2ccccc2-3)c2c(O)c(C=O)c(O)c(C(=O)CC(C)C)c2O)c1O`: the inhibition of growth at 10 µM is 57% with PANC-1 [1]; 52% with HCT-116 [3]; 50% in the experiment with ACHN [5]; 58% in the experiment on Calu-1 [9]; 54% in the experiment on NCI-H460 [10]. For the same molecule, the IC50 amounted to 8.8 µM in the experiment on Calu-1 [2]; 9.6 µM in the experiment on PANC-1 [4]; 26.2 µM with MCF-10A; 9.2 µM with NCI-H460 [6]; 9.9 µM in the experiment on ACHN [7]; 9.4 µM in the experiment on HCT-116 [8].
On to `CC(C)CC(=O)c1c(O)c(C=O)c(O)c(C(c2ccc3c(c2)OCO3)c2c(O)c(C=O)c(O)c(C(=O)CC(C)C)c2O)c1O`, for which the inhibition of growth at 10 µM in the experiment with PANC-1 [1] was 55%; in the experiment on HCT-116 [3], 50%; in the experiment with ACHN [5], 53%; in the experiment on Calu-1 [9], 54%; with NCI-H460 [10] it was 51%. The IC50 in the experiment with Calu-1 [2] is 9.2 µM; in the experiment on PANC-1 [4], 8.8 µM; in the experiment on MCF-10A, 25.9 µM; with NCI-H460 [6] it was 8.6 µM; in the experiment on ACHN [7], 8.9 µM; with HCT-116 [8], 9.5 µM.
As to `Nc1ccn([C@@H]2O[C@H](CO)[C@@H](O)C2(F)F)c(=O)n1` [GEMCITABINE], the inhibition of growth at 0.5 µM in the experiment on Calu-1 [11] stood at 74%; in the experiment with HCT-116 [12], 86%; in the experiment with NCI-H460 [13], 81%; in the experiment on PANC-1 [14], 83%; in the experiment with ACHN [15], 77%. The IC50 is 0.52 µM in the experiment on Calu-1 [2]; 0.11 µM with PANC-1 [4]; greater than 10 µM in the experiment on MCF-10A; 0.23 µM in the experiment with NCI-H460 [6]; 0.48 µM in the experiment with ACHN [7]; 0.32 µM in the experiment on HCT-116 [8].

As usually defined, the IC50 is the concentration that gives 50% inhibition. Read a high IC50 as a need for much substance.
